Records with an inconclusive call do not appear. Active and inactive are the calls of the source.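 The calls were made as follows, unless noted: active = inhibition over a set limit, the all-compound mean plus 3 SD, in both replicate runs; inconclusive = over that limit in just one replicate run; inactive = at or under that limit in both runs.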
Legend:
[1] = S. cerevisiae growth inhibition in permissive medium (OD615), pilot counter-assay for S. cerevisiae lifespan shortening project, permissive growth control (AID 705;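 active = growth inhibition above 25% in both replicates, a cutoff set 3 SD above the mean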); conditions: OD615, 24 h, at 10 µM, hits give high values
Procedure, shortened: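 System: engineered DeaD yeast; Medium: permissive raffinose/galactose medium; Compound dosing: 10 µM single dose, 0.25% DMSO; Incubation: 4 h cell pre-growth, 24 h exposure at 30 °C; Technique: OD at 615 nm; Evaluation: growth inhibition from lowered OD615 after 24 h.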

[2] = S. cerevisiae growth inhibition in restrictive medium, OD615, pilot screen, restrictive growth control, yeast lifespan reduction project (AID 706;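 active = growth inhibition above a set limit, 3 SD over mean compound inhibition, in both replicates, cut at about 43% in these data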;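 also: modified DeaD lifespan yeast strain shifted to restrictive glucose medium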); conditions: OD615, 48 h, at 10 µM, hits give high values
Procedure, shortened: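 Material: modified S. cerevisiae; buffer or medium: CSMM-D glucose medium; doses: one concentration, 10 µM final, 0.25% DMSO; incubation: 48 h compound exposure at 30 °C; detection: optical density at 615 nm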

[3] = doxorubicin toxicity protection in MRP-1 cells – H69AR cells, CellTiter-Glo, duplicate, MRP-1 activator project, pilot screen (AID 807;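 active = viability increase at or above a cutoff of the median across tested compounds plus 3 SD, cut at about 8.5% in these data, passing the limit was not always enough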;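 also: compound pretreatment 18-22 h then 72 h combined with doxorubicin; 0% = doxorubicin alone and 100% = vehicle without doxorubicin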); conditions: H69AR viability with doxorubicin, CellTiter-Glo luminescence; at 10 µM; hits give high values
[4] = viability of HCT116 without oncogenic beta-catenin – human colon tumor cells, pilot screen (AID 823;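 active = cell viability at or below a set limit in both duplicate runs, the limit being the all-compound median minus 4 SD, cut at about 23% in these data, passing the limit was not always enough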;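 also: 0% = wells killed by 20 µM Hyamine and 100% = untreated DMSO cell wells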); conditions: HCT116 beta-catenin knockout viability, CellTiter-Glo, 60 h; at 10 µM; hits give low values
[5] = viability of PTEN-null HCT116 cells – cell-based, HCT116 clonal line, CellTiter-Glo, pilot screen (AID 824;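 active = viability at or below 27.92% in each of two runs, the all-compound median minus 4 SD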;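 also: 0% = 20 µM Hyamine control and 100% = vehicle cell control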); conditions: HCT116 PTEN-deleted viability, 60 h, at 10 µM, hits give low values
[6] = RAM pathway blockade in budding yeast – dse1pr::URA3 reporter, 5-FOA selection, pilot screen (AID 869);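 also: 0% = DMSO wells with no growth and 100% = 10 µM 1-NA-PP1 with full growth; RAM network block rescues cells from 5-FOA so hits raise OD615 growth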; conditions: S. cerevisiae dse1pr::URA3 5-FOA growth, OD615, 2 d; at 10 µM; hits give high values; strain carries analog-sensitive mutant Cbk1 kinase
[7] = RAM signaling pathway blockade in yeast – S. cerevisiae, Pdr1DBD-CYC8 efflux-inhibited sensitized strain, primary screen (AID 1298;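 active = RAM network inhibition above 8.4% in each of two replicates, 3 SD over the compound average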;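 also: 0% = DMSO untreated cells without growth and 100% = 10 µM 1-NA-PP1 full growth; higher means more yeast growth rescued from 5-FOA killing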); conditions: S. cerevisiae cbk1-as DSE1-URA3 strain, 5-FOA growth OD615, 2 d; at 50 µM; hits give high values

Cc1ccccc1Nc1ncnc2c1cnn2-c1ccccc1
inactive: growth inhibition [1] -4.67% | growth inhibition [2] -4.63% | viability increase [3] -3.78% | viability [4] 86% | viability [5] 84.3% | inhibition [6] -0.23% | RAM network inhibition [7] -0.01%

COc1ccc(-c2cc(C(F)(F)F)n3nc(C(=O)N4CCCC4)cc3n2)cc1
inactive: growth inhibition [1] -5.39% | growth inhibition [2] -2.34% | viability increase [3] -3.39% | viability [4] 93.9% | viability [5] 84.7% | inhibition [6] 1.71% | RAM network inhibition [7] 7.1%

O=C(O)Cc1ccc(NC(=O)C2CCCCC2C(=O)O)cc1 (configuration not stated)
inactive: growth inhibition [1] -15% | growth inhibition [2] -6.54% | viability increase [3] 0.06% | viability [4] 95.5% | viability [5] 103% | inhibition [6] 0.385% | RAM network inhibition [7] 2.44%

COCc1cc(C)nc2sc(C(=O)N3CCN(c4ccccc4)CC3)c(N)c12
inactive: growth inhibition [1] -3.52% | growth inhibition [2] 2.86% | viability increase [3] -0.4% | viability [4] 89% | viability [5] 86.8% | inhibition [6] 1.76% | RAM network inhibition [7] 3.05%

CCOC(=O)C1=C(C)NC(=O)NC1c1ccc(C)o1 (configuration not stated)
inactive: growth inhibition [1] 8.61% | growth inhibition [2] 7.96% | viability increase [3] -1.92% | viability [4] 105% | viability [5] 100% | inhibition [6] 0.345% | RAM network inhibition [7] 2.74%

CCCC(=O)Nc1ccccc1-c1nnc(SC)[nH]c1=O
inactive: growth inhibition [1] -10.4% | growth inhibition [2] 1.72% | viability increase [3] -2.76% | viability [4] 113% | viability [5] 99.3% | inhibition [6] 1.06% | RAM network inhibition [7] 1.27%

COC(=O)C(CCSC)NC(=O)Cn1ncc2c(=O)oc3ccc(C)cc3c21 (configuration not stated)
inactive: growth inhibition [1] 6.62% | growth inhibition [2] -7.95% | viability increase [3] -3.14% | viability [4] 113% | viability [5] 91.3% | inhibition [6] 0.875% | RAM network inhibition [7] 1.93%

CC(C)C(=O)N1CCN(c2ccccc2N)CC1
inactive: growth inhibition [1] -9.49% | growth inhibition [2] -20.2% | viability increase [3] -1.42% | viability [4] 102% | viability [5] 95.8% | inhibition [6] 1.55% | RAM network inhibition [7] 1.34%

COc1cccc(OC)c1C(=O)Nc1nnc(C(C)C)s1
inactive: growth inhibition [1] -6.36% | growth inhibition [2] 6.23% | viability increase [3] -1.98% | viability [4] 89.9% | viability [5] 85.1% | inhibition [6] 2.25% | RAM network inhibition [7] 0.97%

Cc1cc(C)c2c(=O)[nH]c(SCC(=O)N3CCCCC3)nc2n1
inactive: growth inhibition [1] -12.1% | growth inhibition [2] -6.02% | viability increase [3] -0.84% | viability [4] 93.1% | viability [5] 101% | inhibition [6] 0.535% | RAM network inhibition [7] 2.3%

O=C1Nc2ccccc2C(O)(C(=O)NCc2ccco2)N1c1ccccc1 (configuration not stated)
inactive: growth inhibition [1] -5.44% | growth inhibition [2] 1.25% | viability increase [3] -1.5% | viability [4] 108% | viability [5] 98.7% | inhibition [6] 0.96% | RAM network inhibition [7] 1.15%

Cc1ccc(S(=O)(=O)N2CCN(Cc3ccccc3C(F)(F)F)CC2)cc1
inactive: growth inhibition [1] -12.5% | growth inhibition [2] -27.7% | viability increase [3] -1.45% | viability [4] 78% | viability [5] 82.8% | inhibition [6] 0.92% | RAM network inhibition [7] 3.06%

CCOCN(C(=O)Cn1c(CO)nc2ccccc21)c1c(C)cccc1CC
inactive: growth inhibition [1] -10.7% | growth inhibition [2] 0.69% | viability increase [3] -3.12% | viability [4] 89.4% | viability [5] 94.4% | inhibition [6] 2.68% | RAM network inhibition [7] 7.56%

Cc1nnc(NC(=O)CSc2nnc(Cc3cccn3C)n2-c2ccccc2)s1
active: growth inhibition [2] 46.5%
inactive: growth inhibition [1] 10.8% | viability increase [3] 0.97% | viability [4] 95% | viability [5] 95.3% | inhibition [6] 1.31% | RAM network inhibition [7] 4.48%

Cc1cc(C)c2c(=O)[nH]n(C3CCOC(C)(C)C3)c2n1 (configuration not stated)
inactive: growth inhibition [1] -4.97% | growth inhibition [2] -0.145% | viability increase [3] -0.16% | viability [4] 107% | viability [5] 99.8% | inhibition [6] -0.37% | RAM network inhibition [7] 1.49%

COc1ccc(CNC(=O)c2cc(C3CC3)on2)cc1
inactive: growth inhibition [1] -3.07% | growth inhibition [2] 6.49% | viability increase [3] -1.95% | viability [4] 94.3% | viability [5] 95.5% | inhibition [6] -0.84% | RAM network inhibition [7] -2.3%

COc1ccc(F)cc1S(=O)(=O)Nc1ccc2c(c1)OCCO2
inactive: growth inhibition [1] -3.12% | growth inhibition [2] -5.07% | viability increase [3] -1.33% | viability [4] 91.1% | viability [5] 86.6% | inhibition [6] 2.45% | RAM network inhibition [7] 2.35%

COCC(=O)Nc1cc(=O)n(C)c(=O)n1C
inactive: growth inhibition [1] -4.37% | growth inhibition [2] -24.4% | viability increase [3] -1.62% | viability [4] 100% | viability [5] 94.4% | inhibition [6] 1.73% | RAM network inhibition [7] -0.05%

CCCCOc1ccc(CN2CCC(O)CC2)cc1
inactive: growth inhibition [1] -18.6% | growth inhibition [2] -6.13% | viability increase [3] -0.47% | viability [4] 90.9% | viability [5] 100% | inhibition [6] 1.06% | RAM network inhibition [7] 2.2%

COc1ccccc1OCC(=O)Nc1ccc(S(=O)(=O)NC(C)=O)cc1
inactive: growth inhibition [1] -17% | growth inhibition [2] -5.72% | viability increase [3] 1.56% | viability [4] 89.2% | viability [5] 103% | inhibition [6] 0.645% | RAM network inhibition [7] 2.08%

Cc1cc(C)n(-c2nc(C)nc(NCc3ccccc3)n2)n1
inactive: growth inhibition [1] -17.5% | growth inhibition [2] -11.6% | viability increase [3] -2.88% | viability [4] 88.4% | viability [5] 82.7% | inhibition [6] 0.215% | RAM network inhibition [7] 0.98%

Cc1oc(-c2cccs2)nc1CS(=O)CC(=O)NC1CCCCCC1 (configuration not stated)
active: growth inhibition [2] 51.7%
inactive: growth inhibition [1] 11.3% | viability increase [3] -2.99% | viability [4] 75.4% | viability [5] 84.5% | inhibition [6] -0.045% | RAM network inhibition [7] -1.22%

CCn1cc(C(=O)NC2CCCCCC2)c(=O)c2cc(S(=O)(=O)N3CCCCC3)ccc21
inactive: growth inhibition [1] -3.87% | growth inhibition [2] -20.1% | viability increase [3] -8.11% | viability [4] 72.2% | viability [5] 69.8% | inhibition [6] 0.625% | RAM network inhibition [7] 2.45%

COc1ccccc1N1CCN(Cc2cc(Br)c(O)c3ncccc23)CC1
active: growth inhibition [1] 96.8% | growth inhibition [2] 98.6% | viability [4] 6.37% | viability [5] 6.17%
inactive: viability increase [3] -6.58% | inhibition [6] -0.8% | RAM network inhibition [7] -1.73%

COc1ccc(-n2c3c(cc(C(=O)N4CCC(C)CC4)c2=O)C(=O)CC(C)(C)C3)cc1
inactive: growth inhibition [1] -3.21% | growth inhibition [2] 7.18% | viability increase [3] -2.27% | viability [4] 111% | viability [5] 101% | inhibition [6] 1.98% | RAM network inhibition [7] 0.25%

O=C1c2ccccc2C(=O)N1CCCc1nc(-c2ccc(Cl)cc2)no1
inactive: growth inhibition [1] -1.86% | growth inhibition [2] -5.26% | viability increase [3] -1.79% | viability [4] 102% | viability [5] 100% | inhibition [6] 4.25% | RAM network inhibition [7] 2.37%

Cc1ccc2oc(=O)c3cnn(CC(=O)N4CCCCCC4)c3c2c1
inactive: growth inhibition [1] -11% | growth inhibition [2] -0.055% | viability increase [3] -3.69% | viability [4] 82.8% | viability [5] 89.1% | inhibition [6] 1.46% | RAM network inhibition [7] 2.05%

O=C(CCc1nc2ccccc2[nH]1)N1CCc2ccccc2C1
inactive: growth inhibition [1] -11.6% | growth inhibition [2] -12.5% | viability increase [3] -1.86% | viability [4] 104% | viability [5] 94.8% | inhibition [6] 0.94% | RAM network inhibition [7] 1.76%

Cc1nn(C)c(C)c1S(=O)(=O)N(CC(=O)NCc1ccco1)c1ccc(C(C)C)cc1
inactive: growth inhibition [1] -10.3% | growth inhibition [2] -2.95% | viability increase [3] -5.76% | viability [4] 96.8% | viability [5] 97.3% | inhibition [6] -0.17% | RAM network inhibition [7] 7.88%

Nc1ccc2nc(-c3ccc(Cl)cc3)[nH]c2c1
inactive: growth inhibition [1] -13% | growth inhibition [2] -10.7% | viability increase [3] -8.6% | viability [4] 73.4% | viability [5] 75.3% | inhibition [6] 0.935% | RAM network inhibition [7] 4.58%

CC1=C(C)C(=O)N(CCC(=O)O)C1=O
inactive: growth inhibition [1] -12.6% | growth inhibition [2] -20.3% | viability increase [3] -1.09% | viability [4] 95.3% | viability [5] 93.8% | inhibition [6] 1.52% | RAM network inhibition [7] 3.32%

O=C(C1CC1)N1CCc2cc(Br)cc(S(=O)(=O)NCCCN3CCCC3)c21
inactive: growth inhibition [1] -9.22% | growth inhibition [2] -4.36% | viability increase [3] -2.47% | viability [4] 87.6% | viability [5] 86.3% | inhibition [6] 0.08% | RAM network inhibition [7] 5.37%

COc1ccc(N2CCN(C(=O)c3ccc4c(c3)OCO4)CC2)cc1
inactive: growth inhibition [1] -2.83% | growth inhibition [2] 14.7% | viability increase [3] -0.77% | viability [4] 97.8% | viability [5] 100% | inhibition [6] 2.04% | RAM network inhibition [7] 0.86%

Cc1ccc(-c2nc(CS(=O)CC(=O)NCCCN3CC(C)CC(C)C3)c(C)o2)cc1 (configuration not stated)
inactive: growth inhibition [1] -14.2% | growth inhibition [2] -13.2% | viability increase [3] -4.27% | viability [4] 77.5% | viability [5] 79.1% | inhibition [6] 0.255% | RAM network inhibition [7] 2.65%

CC(=O)c1cccc(NC(=O)c2c(F)c(F)c(F)c(F)c2F)c1
inactive: growth inhibition [1] -4.19% | growth inhibition [2] 6.79% | viability increase [3] -7.13% | viability [4] 95% | viability [5] 88.4% | inhibition [6] 1.01% | RAM network inhibition [7] -0.87%

O=C(O)C1CCCCN1S(=O)(=O)c1ccc(Cl)s1 (configuration not stated)
inactive: growth inhibition [1] -2.17% | growth inhibition [2] 1.02% | viability increase [3] -1.27% | viability [4] 101% | viability [5] 97.3% | inhibition [6] 0.505% | RAM network inhibition [7] -0.42%

From PubChem BioAssay
